The source made the active and inactive calls. The calls are words filed in the database; no cut-off is given here.
Experiments:
[1] = target: T1, Tyrosine-protein phosphatase non-receptor type 1 (Homo sapiens, UniProt P18031); test: Inhibition of PTP1B by pNPP assay
T1 sequence (P18031 whole entry): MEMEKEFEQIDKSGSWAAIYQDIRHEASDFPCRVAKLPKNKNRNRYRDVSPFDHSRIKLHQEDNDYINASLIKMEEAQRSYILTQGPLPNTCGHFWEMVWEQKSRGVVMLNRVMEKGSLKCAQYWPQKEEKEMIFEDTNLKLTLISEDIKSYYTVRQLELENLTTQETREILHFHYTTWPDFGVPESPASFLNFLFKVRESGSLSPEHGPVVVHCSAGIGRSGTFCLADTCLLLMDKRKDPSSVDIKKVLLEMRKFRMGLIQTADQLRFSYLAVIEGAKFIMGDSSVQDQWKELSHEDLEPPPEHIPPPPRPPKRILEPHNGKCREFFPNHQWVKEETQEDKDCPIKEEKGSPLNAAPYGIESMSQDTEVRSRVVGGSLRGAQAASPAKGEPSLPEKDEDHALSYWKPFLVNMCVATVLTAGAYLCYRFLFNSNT

[2] = target: T2, Tyrosine-protein phosphatase non-receptor type 2 (Homo sapiens, UniProt P17706); test: Inhibition of TCPTP by pNPP assay
T2 sequence (P17706 whole entry): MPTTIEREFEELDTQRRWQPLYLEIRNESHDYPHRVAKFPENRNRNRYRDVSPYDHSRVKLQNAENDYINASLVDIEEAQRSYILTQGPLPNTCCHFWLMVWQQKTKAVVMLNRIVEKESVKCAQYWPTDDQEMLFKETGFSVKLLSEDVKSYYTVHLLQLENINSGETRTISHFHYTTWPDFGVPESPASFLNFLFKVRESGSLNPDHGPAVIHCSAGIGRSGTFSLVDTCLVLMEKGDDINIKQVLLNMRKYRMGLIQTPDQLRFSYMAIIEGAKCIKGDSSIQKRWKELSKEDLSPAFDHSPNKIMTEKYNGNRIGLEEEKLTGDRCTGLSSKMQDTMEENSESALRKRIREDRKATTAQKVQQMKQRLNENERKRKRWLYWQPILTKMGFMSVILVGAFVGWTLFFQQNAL

[3] = target: Tyrosine-protein phosphatase non-receptor type 6 (Homo sapiens, UniProt P29350); test: Inhibition of human recombinant SHP1
Tyrosine-protein phosphatase non-receptor type 6, sequence (P29350 whole entry): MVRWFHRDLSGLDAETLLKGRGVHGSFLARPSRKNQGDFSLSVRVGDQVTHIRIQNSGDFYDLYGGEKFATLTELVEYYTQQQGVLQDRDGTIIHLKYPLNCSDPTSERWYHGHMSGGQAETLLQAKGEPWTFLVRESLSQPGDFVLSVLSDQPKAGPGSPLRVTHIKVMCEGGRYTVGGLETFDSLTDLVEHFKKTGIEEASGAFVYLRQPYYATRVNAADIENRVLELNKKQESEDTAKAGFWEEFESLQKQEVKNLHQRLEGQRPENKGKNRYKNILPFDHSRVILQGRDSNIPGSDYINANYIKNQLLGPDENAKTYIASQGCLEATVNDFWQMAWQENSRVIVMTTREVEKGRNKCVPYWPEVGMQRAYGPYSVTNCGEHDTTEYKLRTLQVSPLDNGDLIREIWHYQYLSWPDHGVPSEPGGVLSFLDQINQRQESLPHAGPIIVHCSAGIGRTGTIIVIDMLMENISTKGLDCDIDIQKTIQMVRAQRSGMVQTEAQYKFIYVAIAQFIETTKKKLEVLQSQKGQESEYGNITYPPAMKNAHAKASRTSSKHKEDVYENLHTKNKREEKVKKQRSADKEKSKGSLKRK

[4] = target: Receptor-type tyrosine-protein phosphatase F (Homo sapiens, UniProt P10586); test: Inhibition of human recombinant LAR
Receptor-type tyrosine-protein phosphatase F, sequence (P10586 whole entry): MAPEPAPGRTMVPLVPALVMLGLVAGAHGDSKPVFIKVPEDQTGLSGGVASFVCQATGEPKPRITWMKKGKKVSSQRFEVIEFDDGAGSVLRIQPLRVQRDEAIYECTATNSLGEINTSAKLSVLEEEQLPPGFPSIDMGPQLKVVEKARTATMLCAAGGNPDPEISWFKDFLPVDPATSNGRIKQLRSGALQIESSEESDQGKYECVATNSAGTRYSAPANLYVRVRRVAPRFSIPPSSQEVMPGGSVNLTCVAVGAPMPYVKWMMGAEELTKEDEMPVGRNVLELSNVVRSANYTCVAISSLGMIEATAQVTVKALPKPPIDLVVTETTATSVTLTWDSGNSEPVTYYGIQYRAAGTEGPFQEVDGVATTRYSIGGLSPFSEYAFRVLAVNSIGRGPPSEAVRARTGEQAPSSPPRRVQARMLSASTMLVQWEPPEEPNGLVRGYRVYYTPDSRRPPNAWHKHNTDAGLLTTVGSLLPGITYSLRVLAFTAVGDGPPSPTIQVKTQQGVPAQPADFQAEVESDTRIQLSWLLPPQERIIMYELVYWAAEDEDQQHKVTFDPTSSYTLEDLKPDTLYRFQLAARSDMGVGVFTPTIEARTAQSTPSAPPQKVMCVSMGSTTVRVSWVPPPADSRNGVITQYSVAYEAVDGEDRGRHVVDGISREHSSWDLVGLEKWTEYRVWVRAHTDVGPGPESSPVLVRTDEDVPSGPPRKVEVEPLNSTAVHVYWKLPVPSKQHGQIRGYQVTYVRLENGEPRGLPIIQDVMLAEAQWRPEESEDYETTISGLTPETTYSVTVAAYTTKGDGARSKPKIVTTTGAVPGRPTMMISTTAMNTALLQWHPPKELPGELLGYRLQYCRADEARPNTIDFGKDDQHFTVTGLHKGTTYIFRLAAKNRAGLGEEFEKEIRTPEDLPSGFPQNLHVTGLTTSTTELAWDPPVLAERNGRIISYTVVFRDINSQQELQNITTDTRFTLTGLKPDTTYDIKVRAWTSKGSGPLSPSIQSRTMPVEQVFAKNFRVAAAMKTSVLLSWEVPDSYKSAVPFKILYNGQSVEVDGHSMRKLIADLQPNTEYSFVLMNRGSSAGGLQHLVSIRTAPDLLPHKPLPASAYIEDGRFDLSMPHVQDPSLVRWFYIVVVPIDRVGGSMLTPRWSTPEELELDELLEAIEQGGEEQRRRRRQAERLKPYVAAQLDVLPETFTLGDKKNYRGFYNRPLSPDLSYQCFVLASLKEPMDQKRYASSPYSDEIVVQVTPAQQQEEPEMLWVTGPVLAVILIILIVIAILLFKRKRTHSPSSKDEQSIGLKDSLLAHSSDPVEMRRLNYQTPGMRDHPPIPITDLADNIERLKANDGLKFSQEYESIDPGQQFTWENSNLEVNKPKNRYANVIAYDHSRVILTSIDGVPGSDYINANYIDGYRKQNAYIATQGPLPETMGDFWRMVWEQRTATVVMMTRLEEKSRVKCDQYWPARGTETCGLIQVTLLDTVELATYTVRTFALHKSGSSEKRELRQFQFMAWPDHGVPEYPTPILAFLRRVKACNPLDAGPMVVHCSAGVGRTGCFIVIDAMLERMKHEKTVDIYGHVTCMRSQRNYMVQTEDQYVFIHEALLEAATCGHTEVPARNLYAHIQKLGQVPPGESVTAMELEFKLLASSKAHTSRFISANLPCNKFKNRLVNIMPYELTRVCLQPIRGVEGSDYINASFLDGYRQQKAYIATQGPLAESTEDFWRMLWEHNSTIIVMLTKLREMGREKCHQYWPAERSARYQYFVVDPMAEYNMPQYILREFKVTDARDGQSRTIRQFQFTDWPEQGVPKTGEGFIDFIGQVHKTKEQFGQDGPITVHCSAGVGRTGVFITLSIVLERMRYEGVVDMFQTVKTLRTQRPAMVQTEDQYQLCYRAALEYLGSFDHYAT

[5] = target: Receptor-type tyrosine-protein phosphatase alpha (Homo sapiens, UniProt P18433); test: Inhibition of human recombinant PTPalpha
Receptor-type tyrosine-protein phosphatase alpha, sequence (P18433 whole entry): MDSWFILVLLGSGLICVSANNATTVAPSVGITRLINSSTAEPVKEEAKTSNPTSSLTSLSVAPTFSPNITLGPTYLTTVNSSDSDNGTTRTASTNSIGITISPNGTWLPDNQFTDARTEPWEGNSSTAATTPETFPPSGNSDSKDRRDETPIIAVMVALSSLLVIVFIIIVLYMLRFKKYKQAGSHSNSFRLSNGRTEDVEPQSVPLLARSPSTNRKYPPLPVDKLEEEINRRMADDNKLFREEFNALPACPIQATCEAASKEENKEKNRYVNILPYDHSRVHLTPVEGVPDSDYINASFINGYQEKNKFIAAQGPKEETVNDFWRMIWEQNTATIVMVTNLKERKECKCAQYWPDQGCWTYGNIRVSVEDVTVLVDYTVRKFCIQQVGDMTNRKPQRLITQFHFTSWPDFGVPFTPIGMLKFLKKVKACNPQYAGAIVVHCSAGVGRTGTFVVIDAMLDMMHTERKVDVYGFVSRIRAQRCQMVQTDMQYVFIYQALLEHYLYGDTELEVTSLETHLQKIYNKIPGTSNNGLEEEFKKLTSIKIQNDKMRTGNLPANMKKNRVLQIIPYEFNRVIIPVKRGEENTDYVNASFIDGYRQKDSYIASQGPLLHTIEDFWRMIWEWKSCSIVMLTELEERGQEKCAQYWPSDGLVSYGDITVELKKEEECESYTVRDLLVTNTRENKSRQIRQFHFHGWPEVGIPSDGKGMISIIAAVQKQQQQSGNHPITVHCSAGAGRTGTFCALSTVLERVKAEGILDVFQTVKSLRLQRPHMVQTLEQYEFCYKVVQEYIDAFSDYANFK

[6] = target: Receptor-type tyrosine-protein phosphatase epsilon (Homo sapiens, UniProt P23469); test: Inhibition of human recombinant PTPepsilon
Receptor-type tyrosine-protein phosphatase epsilon, sequence (P23469 whole entry): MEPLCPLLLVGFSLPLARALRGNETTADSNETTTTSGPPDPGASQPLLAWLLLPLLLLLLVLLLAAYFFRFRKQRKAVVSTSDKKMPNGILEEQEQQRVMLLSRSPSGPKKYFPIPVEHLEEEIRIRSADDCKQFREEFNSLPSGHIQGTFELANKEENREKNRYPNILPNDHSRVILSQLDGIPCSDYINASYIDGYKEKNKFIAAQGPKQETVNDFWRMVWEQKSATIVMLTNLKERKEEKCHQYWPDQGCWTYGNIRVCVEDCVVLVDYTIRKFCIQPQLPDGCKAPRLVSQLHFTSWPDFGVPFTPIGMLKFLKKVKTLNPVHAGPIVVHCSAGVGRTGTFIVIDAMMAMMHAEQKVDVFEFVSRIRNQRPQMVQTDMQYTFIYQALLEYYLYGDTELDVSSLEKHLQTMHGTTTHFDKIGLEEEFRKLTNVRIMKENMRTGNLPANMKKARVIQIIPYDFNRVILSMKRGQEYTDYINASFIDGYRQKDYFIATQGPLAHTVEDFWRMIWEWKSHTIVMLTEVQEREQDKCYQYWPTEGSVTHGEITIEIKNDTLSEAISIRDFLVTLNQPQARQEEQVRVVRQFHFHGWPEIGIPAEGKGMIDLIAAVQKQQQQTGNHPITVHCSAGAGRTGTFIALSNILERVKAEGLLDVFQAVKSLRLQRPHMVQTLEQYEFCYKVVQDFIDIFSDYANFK

[7] = Selectivity for PTP1B to human recombinant SHP1
[8] = target: Insulin receptor (Homo sapiens) (UniProt P06213); test: Increase in human IRbeta phosphorylation expressed in CHO cells; type: cell-based
Summary of the method: (§1)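 CHO cells stably carrying human insulin receptor were grown near-confluent, then starved 2 h in serum-free Ham's F-12. Compound was given for 3 h, followed by 10 nM insulin for 10 min. Lysates were run on 8% SDS-PAGE and western blotted for phospho-IR (Tyr1162/1163), phospho-Akt (Ser473) and β-actin, with ECL detection.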

[9] = target: RAC-alpha serine/threonine-protein kinase (Homo sapiens) (UniProt P31749); test: Increase in human Akt phosphorylation expressed in CHO cells; type: cell-based; summary of the method: as §1
RAC-alpha serine/threonine-protein kinase (Homo sapiens), sequence (P31749 whole entry): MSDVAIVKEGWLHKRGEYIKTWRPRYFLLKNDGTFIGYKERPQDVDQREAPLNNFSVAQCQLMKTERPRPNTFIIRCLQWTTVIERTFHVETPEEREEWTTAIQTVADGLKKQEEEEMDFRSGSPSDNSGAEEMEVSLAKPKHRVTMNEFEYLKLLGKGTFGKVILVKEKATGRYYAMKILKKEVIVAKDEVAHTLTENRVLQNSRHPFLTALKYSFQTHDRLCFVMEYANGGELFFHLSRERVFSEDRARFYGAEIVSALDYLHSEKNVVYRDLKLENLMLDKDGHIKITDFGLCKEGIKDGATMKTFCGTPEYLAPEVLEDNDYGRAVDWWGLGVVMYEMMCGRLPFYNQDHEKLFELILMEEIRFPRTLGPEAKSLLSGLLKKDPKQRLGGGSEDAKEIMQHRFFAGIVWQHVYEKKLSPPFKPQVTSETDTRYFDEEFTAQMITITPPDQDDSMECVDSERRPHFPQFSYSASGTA

L6 [10] = test: Increase in glucose uptake in rat L6 cells after 3 hrs in absence of insulin; type: functional, cell-based
Summary of the method: (§2)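 Rat L6 myoblasts grown in α-DMEM with 10% FBS at 37 °C under 5% CO2, then differentiated in α-DMEM with 2% FBS. Used as myotubes on day 5 after 2 h serum-free starvation (0.2% BSA). Compound at 250 nM–2 µM for 3 h without insulin. 2-Deoxy[1,2-3H]glucose uptake measured over 10 min in HEPES saline, pH 7.4, 0.1 mM glucose. Lysate counts normalised to protein, given as % of basal/0.2% DMSO cells.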

L6 [11] = test: Increase in glucose uptake in rat L6 cells at 1 uM after 3 hrs in absence of insulin relative to basal; type: functional; summary of the method: as §2
L6 [12] = test: Increase in glucose uptake in rat L6 cells at 1 uM after 3 hrs in presence of insulin relative to basal; type: functional; details: in the assay text read “after 2.5 hrs” for “after 3 hrs”
Summary of the method: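 Differentiated rat L6 myotubes (day 5) were serum-starved 2 h, exposed to 1.0 µM compound for 2.5 h, then stimulated 30 min with 1, 10 or 100 nM insulin. 2-Deoxy[1,2-3H]glucose uptake was read over 10 min (0.1 mM glucose, HEPES saline pH 7.4). Radioactivity from 0.1% Triton lysates was normalised to protein and expressed relative to basal/DMSO-treated cells.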

Row | SMILES | IC50 [1] [µM] | IC50 [2] [µM] | IC50 [3] [µM] | IC50 [4] [µM] | IC50 [5] [µM] | IC50 [6] [µM] | Ratio [7] | Activity [8] | Activity [9] | Activity (L6 [10]) | Activity (L6 [11]) [%] | Activity (L6 [12]) [%]
1 | CC1(C)CC[C@]2(CCCCC(=O)O)CC[C@]3(C)C(=CC[C@@H]4[C@@]5(C)CC[C@H](O)C(C)(C)[C@@H]5CC[C@]43C)[C@@H]2C1 | 1.33 | 1.11 | 5.2 | > 40 | > 40 | > 40 | 2 | – | – | – | – | –
2 | C[C@H]1[C@H](C)CC[C@]2(C(=O)O)CC[C@]3(C)C(=CC[C@@H]4[C@@]5(C)C[C@@H](O)[C@H](O)C(C)(C)[C@@H]5CC[C@]43C)[C@H]12 [COROSOLIC ACID] | 5.49 | 11.3 | 24.6 | > 40 | > 40 | > 40 | 2 | – | – | – | – | –
3 | CC1(C)CC[C@]2(CCC(=O)O)CC[C@]3(C)C(=CC[C@@H]4[C@@]5(C)CC[C@H](O)C(C)(C)[C@@H]5CC[C@]43C)[C@@H]2C1 | 2.1 | 2.77 | 27.4 | > 40 | > 40 | > 40 | 2 | – | – | – | – | –
4 | CC1(C)CC[C@]2(C(=O)O)CC[C@]3(C)C(=CC[C@@H]4[C@@]5(C)CC[C@H](OCc6ccc(C(=O)O)cc6)C(C)(C)[C@@H]5CC[C@]43C)[C@@H]2C1 | 0.54 | 0.47 | 4.05 | > 40 | > 40 | > 40 | 2 | – | – | – | – | –
5 | CC1(C)CC[C@]2(CCCCC(=O)N[C@@H](Cc3ccccc3)C(=O)O)CC[C@]3(C)C(=CC[C@@H]4[C@@]5(C)CC[C@H](O)C(C)(C)[C@@H]5CC[C@]43C)[C@@H]2C1 | 0.57 | 0.63 | 4.08 | > 40 | > 40 | > 40 | 2 | – | – | – | – | –
6 | CC1(C)CC[C@]2(C(=O)O)CC[C@]3(C)C(=CC[C@@H]4[C@@]5(C)CC[C@H](OC(=O)CC(C)(C)C(=O)O)C(C)(C)[C@@H]5CC[C@]43C)[C@@H]2C1 | 2.33 | 1.38 | 12.4 | > 40 | > 40 | > 40 | 2 | – | – | – | – | –
7 | CC1(C)CC[C@]2(CCCCC(=O)NC(Cc3ccc([N+](=O)[O-])cc3)C(=O)O)CC[C@]3(C)C(=CC[C@@H]4[C@@]5(C)CC[C@H](O)C(C)(C)[C@@H]5CC[C@]43C)[C@@H]2C1 (stereo partly drawn) | 0.45 | 0.36 | – | – | – | – | – | – | – | – | – | –
8 | CC1(C)CC[C@]2(CCCCCCCCC(=O)O)CC[C@]3(C)C(=CC[C@@H]4[C@@]5(C)CC[C@H](O)C(C)(C)[C@@H]5CC[C@]43C)[C@@H]2C1 | 0.78 | 0.79 | – | – | – | – | – | – | – | – | – | –
9 | CC1(C)CC[C@]2(CCCCC(=O)N[C@@H](Cc3ccccc3)C(=O)O)CC[C@]3(C)C(=CC[C@@H]4[C@@]5(C)CC[C@H](OCc6ccc(C(=O)O)cc6)C(C)(C)[C@@H]5CC[C@]43C)[C@@H]2C1 | 0.15 | 0.16 | 0.89 | > 40 | > 40 | > 40 | 2 | Dose-dependent effect | Active | Dose-dependent effect | 40 | 20
10 | CC1(C)CC[C@]2(CCCCCCCCCCCCC(=O)O)CC[C@]3(C)C(=CC[C@@H]4[C@@]5(C)CC[C@H](O)C(C)(C)[C@@H]5CC[C@]43C)[C@@H]2C1 | 0.59 | 0.53 | – | – | – | – | – | – | – | – | – | –
11 | CC1(C)CC[C@]2(C(=O)O)CC[C@]3(C)C(=CC[C@@H]4[C@@]5(C)CC[C@H](OCc6ccccc6C(=O)O)C(C)(C)[C@@H]5CC[C@]43C)[C@@H]2C1 | 2.72 | 2.22 | – | – | – | – | – | – | – | – | – | –

More lines, main results first:

Row | IC50 [1] [µM] | IC50 [2] [µM] | IC50 [3] [µM] | IC50 [4] [µM] | IC50 [5] [µM] | IC50 [6] [µM] | Ratio [7] | Activity [8] | Activity [9] | SMILES | Activity (L6 [10]) | Activity (L6 [11]) [%] | Activity (L6 [12]) [%]
12 | – | 3.33 | 25.8 | > 40 | > 40 | > 40 | – | – | – | C[C@H]1[C@H](C)CC[C@]2(C(=O)O)CC[C@]3(C)C(=CC[C@@H]4[C@@]5(C)CC[C@H](O)C(C)(C)[C@@H]5CC[C@]43C)[C@H]12 [URSOLIC ACID] | – | – | –
13 | 0.44 | 0.6 | 0.71 | > 40 | > 40 | > 40 | 2 | – | – | CC1(C)CC[C@]2(CCCCC(=O)NC(Cc3ccc4c(c3)OCO4)C(=O)O)CC[C@]3(C)C(=CC[C@@H]4[C@@]5(C)CC[C@H](O)C(C)(C)[C@@H]5CC[C@]43C)[C@@H]2C1 (stereo partly drawn) | – | – | –
14 | 3.31 | – | 12.6 | – | – | – | – | – | – | CC1(C)CC[C@]2(C(=O)N[C@@H](Cc3ccccc3)C(=O)O)CC[C@]3(C)C(=CC[C@@H]4[C@@]5(C)CC[C@H](O)C(C)(C)[C@@H]5CC[C@]43C)[C@@H]2C1 | – | – | –
15 | – | – | – | > 40 | > 40 | > 40 | – | – | – | CC1(C)CC[C@]2(C(=O)O)CC[C@]3(C)C(=CC[C@@H]4[C@@]5(C)CC[C@H](O)C(C)(C)[C@@H]5CC[C@]43C)[C@@H]2C1 [OLEANOLIC_ACID] | – | – | –
16 | 0.63 | 0.85 | – | – | – | – | – | – | – | COc1cc(CC(NC(=O)CCCC[C@]23CCC(C)(C)C[C@H]2C2=CC[C@@H]4[C@@]5(C)CC[C@H](O)C(C)(C)[C@@H]5CC[C@@]4(C)[C@]2(C)CC3)C(=O)O)cc(OC)c1 (stereo partly drawn) | – | – | –
17 | > 20 | > 20 | – | – | – | – | – | – | – | CC1(C)CC[C@]2(C)CC[C@]3(C)[C@H](CC[C@@H]4[C@@]5(C)CC[C@H](O)C(C)(C)[C@@H]5CC[C@]43C)[C@@H]2C1 | – | – | –

From ChEMBL document CHEMBL1151785, “Oleanolic acid and its derivatives: new inhibitor of protein tyrosine phosphatase 1B with cellular activities” (Bioorg Med Chem, 2008)
